This note sets out measurements from ChEMBL document CHEMBL4680111, “Target Validation and Identification of Novel Boronate Inhibitors of the Plasmodium falciparum Proteasome” (J Med Chem, 2018).

Molecules are shown by their SMILES. Active and inactive are the calls of the source. The calls are words filed in the database; no cut-off is given here. Where only a bound is given, the exact number is not on record here.

For data set [1], the system named is Plasmodium falciparum. Description: Antiplasmodial activity against DHA-resistant and sorbitol synchronized ring stage forms of Plasmodium falciparum Cam3.II^R539T expressing K13 mutant assessed as reduction in parasitemia incubated for 3 hrs by pulse exposure based Syto-61 staining dye based flow cytometry analysis. The data set is classed as functional. The conditions noted are these: read-out: LD50 (the source's name). Put shortly: (§1)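 Tightly synchronized early-ring parasites (1-3 h post-invasion) exposed to compound for 3 h, then viability assessed in the next cycle. Cells stained with 2 µM Syto-61 and parasitemia read by flow cytometry, normalized to untreated and kill controls (2 µM DHA, 48-72 h). Mean ± SEM of three independent experiments.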

Data set [2] concerns Plasmodium falciparum. Description: Antiplasmodial activity against DHA-sensitive and sorbitol synchronized ring stage forms of Plasmodium falciparum Cam3.II^rev expressing K13 wild-type genotype assessed as reduction in parasitemia incubated for 3 hrs by pulse exposure based Syto-61 staining dye based flow cytometry analysis. It is filed as functional. The conditions noted are these: read-out: LD50 (the source's name). The essentials: as §1

Data set [3] relates to Plasmodium falciparum 3D7. Description: Inhibition of 20S proteasome beta 5 subunit in bortezomib-resistant Plasmodium falciparum 3D7 assessed as inhibition of BMV037 probe labeling at 1 to 10 uM incubated for 1 hr by SDS-PAGE analysis. The conditions noted are these: dose 1-10 µM.
Data set [4] is described as follows: Inhibition of Plasmodium falciparum 20S proteasome beta 1 subunit caspase-like activity using fluorogenic peptide Ac-nLPnLD-AMC as substrate in presence of PA28alpha incubated for 1 to 2 hrs by fluorescence microplate reader assay.
The target in data set [5] is T1, Proteasome Macropain subunit MB1 (Homo sapiens, UniProt P28074).
T1 sequence (P28074 whole entry): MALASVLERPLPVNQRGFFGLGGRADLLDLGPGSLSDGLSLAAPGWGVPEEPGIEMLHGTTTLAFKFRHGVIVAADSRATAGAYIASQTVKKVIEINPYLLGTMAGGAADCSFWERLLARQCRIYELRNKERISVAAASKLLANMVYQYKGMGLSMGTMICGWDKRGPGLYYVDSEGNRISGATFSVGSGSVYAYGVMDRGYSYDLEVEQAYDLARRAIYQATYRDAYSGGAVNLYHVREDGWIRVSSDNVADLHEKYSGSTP
Description: Inhibition of human 20S constitutive proteasome beta 5 subunit chymotrypsin-like activity using fluorogenic peptide Ac-WLA-AMC as substrate in presence of PA28alpha incubated for 1 to 2 hrs by fluorescence microplate reader assay.

Data set [6] concerns Plasmodium falciparum. Description: Antiplasmodial activity against sorbitol synchronized ring stage Plasmodium falciparum 3D7 assessed as reduction in parasitemia incubated for 72 hrs by Syto-61 staining dye based flow cytometry analysis. The data set is classed as functional. The conditions noted are these: read-out: LD50 (the source's name). The essentials: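 Sorbitol-treated ring-stage parasites in O+ human erythrocytes were incubated with compound for 72 h, and viability was read in the second cycle. Read-out was Syto-61 (2 µM) flow cytometry of parasitemia, normalized to untreated and 2 µM DHA-killed controls. Mean ± SEM of three independent experiments.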

Data set [7] has as its target T2, Proteasome subunit beta type-8 (Homo sapiens) (UniProt P28062).
T2 sequence (whole entry): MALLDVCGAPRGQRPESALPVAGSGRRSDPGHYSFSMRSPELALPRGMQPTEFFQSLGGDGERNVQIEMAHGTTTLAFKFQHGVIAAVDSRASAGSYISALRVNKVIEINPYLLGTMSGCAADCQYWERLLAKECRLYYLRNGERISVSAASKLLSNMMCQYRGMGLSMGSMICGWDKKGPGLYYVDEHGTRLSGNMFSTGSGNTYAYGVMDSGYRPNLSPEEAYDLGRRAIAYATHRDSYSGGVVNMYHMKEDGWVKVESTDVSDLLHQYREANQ
Description: Inhibition of human 20S immunoproteasome beta 5 subunit assessed as inhibition of BMV037 probe labeling at 1 to 10 uM incubated for 1 hr by SDS-PAGE analysis. The conditions noted are these: dose 1-10 µM. The essentials:
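Purified human immuno-20S (20 nM) was incubated with compound at 37°C for 1 h, then labelled with 10 µM BMV037 at 37°C for 2 h. Samples were run on 4-12% Bis-Tris gel with MES buffer, and active subunits were visualised by Cy5 fluorescence.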

Data set [8] is described as follows: Inhibition of Plasmodium falciparum 20S proteasome beta 2 subunit trypsin-like activity using fluorogenic peptide Ac-WLR-AMC as substrate in presence of PA28alpha incubated for 1 to 2 hrs by fluorescence microplate reader assay.
In data set [9] the target is T3, Proteasome subunit beta type-10 (Homo sapiens, UniProt P40306).
T3 sequence (P40306 whole entry): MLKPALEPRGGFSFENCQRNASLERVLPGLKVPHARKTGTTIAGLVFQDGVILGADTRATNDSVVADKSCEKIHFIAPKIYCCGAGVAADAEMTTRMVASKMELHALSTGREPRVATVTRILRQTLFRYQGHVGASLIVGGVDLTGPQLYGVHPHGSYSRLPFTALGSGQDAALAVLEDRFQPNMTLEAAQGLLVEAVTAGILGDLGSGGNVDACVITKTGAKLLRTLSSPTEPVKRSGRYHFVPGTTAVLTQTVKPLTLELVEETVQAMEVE
Description: Inhibition of human 20S immunoproteasome beta 2 subunit trypsin-like activity using fluorogenic peptide Ac-WLR-AMC as substrate in presence of PA28alpha incubated for 1 to 2 hrs by fluorescence microplate reader assay.

Data set [10] can be described thus: Inhibition of Plasmodium falciparum 20S proteasome beta 5 subunit chymotrypsin-like activity using fluorogenic peptide Ac-WLA-AMC as substrate in presence of PA28alpha incubated for 1 to 2 hrs by fluorescence microplate reader assay.
For data set [11], the target named is T4, Proteasome subunit beta type-6 (Homo sapiens, UniProt P28072).
T4 sequence (P28072 whole entry): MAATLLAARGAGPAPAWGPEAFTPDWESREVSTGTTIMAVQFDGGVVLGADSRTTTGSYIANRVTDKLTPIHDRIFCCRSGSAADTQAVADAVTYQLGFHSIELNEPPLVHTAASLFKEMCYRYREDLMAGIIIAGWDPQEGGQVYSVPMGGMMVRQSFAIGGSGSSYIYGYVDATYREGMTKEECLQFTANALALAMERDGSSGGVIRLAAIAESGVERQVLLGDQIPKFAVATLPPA
Description: Inhibition of human 20S constitutive proteasome beta 1 subunit caspase-like activity using fluorogenic peptide Ac-nLPnLD-AMC as substrate in presence of PA28alpha incubated for 1 to 2 hrs by fluorescence microplate reader assay.

Data set [12] addresses T5, Proteasome subunit beta type-9 (Homo sapiens, UniProt P28065).
T5 sequence (P28065 whole entry): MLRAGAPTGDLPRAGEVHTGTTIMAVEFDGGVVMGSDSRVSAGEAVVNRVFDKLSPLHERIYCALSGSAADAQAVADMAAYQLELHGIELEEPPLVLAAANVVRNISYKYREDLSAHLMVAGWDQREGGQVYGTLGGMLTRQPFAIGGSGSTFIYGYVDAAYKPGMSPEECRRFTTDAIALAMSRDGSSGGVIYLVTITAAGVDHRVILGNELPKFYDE
Description: Inhibition of human 20S immunoproteasome beta 1 subunit caspase-like activity using fluorogenic peptide Ac-nLPnLD-AMC as substrate in presence of PA28alpha incubated for 1 to 2 hrs by fluorescence microplate reader assay.

Data set [13] deals with T6, Proteasome subunit beta type-8 (Homo sapiens, UniProt P28062).
T6 sequence (P28062 whole entry): T2 sequence (whole entry)
Description: Inhibition of human 20S immunoproteasome beta 5 subunit chymotrypsin-like activity using fluorogenic peptide Ac-WLA-AMC as substrate in presence of PA28alpha incubated for 1 to 2 hrs by fluorescence microplate reader assay.

Data set [14] is described as follows: Selectivity index, ratio of LD50 for cytotoxicity against human HepG2 cells to LD50 for antiplasmodial activity against Plasmodium falciparum 3D7 sorbitol-treated ring stage. The data set is classed as toxicity, cell-based. To be noted: read-out: Selectivity Index.

For the molecule `CC(C)C[C@H](NC(=O)[C@H](Cc1ccccc1)NC(=O)Cc1ccc(O)cc1)B(O)O`, the LC50 worked out at 160 nM with Plasmodium falciparum [1], 180 nM in the data set with Plasmodium falciparum [2] and 61 nM in the data set on Plasmodium falciparum [6]. The inhibition entry in data set [3] was “inactive”. For the same molecule, the IC50 in [4] was determined as 600 nM; in data set [5], 1.4 nM; in data set [8], 60 nM; in [9] it was 300 nM; in data set [10], 10 nM; in [11] it was 52 nM. Also, the IC50 in [12] was 5 nM; in data set [13] it was 1.3 nM. The inhibition result in [7] is “Active”. In data set [14], the selectivity ratio stood at 0.7.
As for `Cc1ccc(S(=O)(=O)N[C@@H](CC(=O)NCC(C)(C)C)C(=O)N[C@@H](Cc2ccccc2)C(=O)N[C@@H](CC(C)C)B(O)O)cc1`, the LC50 with Plasmodium falciparum [1] worked out at 190 nM; in the data set on Plasmodium falciparum [2] it was 210 nM; with Plasmodium falciparum [6] it was 65 nM. Moreover, the inhibition entry in [3] and in data set [7] was “Active” in each case. Moreover, the IC50 is 1780 nM in data set [4]; 9 nM in data set [5]; 70 nM in data set [8]; 130 nM in [9]; 16 nM in data set [10]; 1600 nM in data set [11]. The IC50 in data set [12] was found to be 29 nM; in [13] it was 5 nM. The selectivity ratio in data set [14] stood at 4.
`CC(=O)N1CCC[C@@H]1C(=O)N[C@@H](C)C(=O)N[C@@H](Cc1ccccc1)B(O)O`: the LC50 turned out to be 820 nM in the data set on Plasmodium falciparum [1], 900 nM in the data set on Plasmodium falciparum [2] and 120 nM in the data set with Plasmodium falciparum [6]. The inhibition entry in data set [3] and in data set [7] was “Active” each time. Moreover, the IC50 was 3190 nM in data set [4]; 220 nM in data set [5]; more than 10000 nM in data set [8]; more than 10000 nM in [9]; 1500 nM in data set [10]; 3400 nM in data set [11]. Moreover, the 50% inhibitory concentration (IC50) in data set [12] worked out at 8 nM; in [13], 28 nM. Also, the selectivity ratio in data set [14] amounted to 56.
